Compound activity as filed in PubChem.
TRPC4 block: blocks the mouse TRPC4 cation channel. HEK293 TRPC4beta/mu-opioid, DAMGO-evoked Fluo4 calcium flux; hits give low values. Q9QUQ5. actives 0.39% (n = 300,000). B-score at 10 µM. AID 2247;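 active = B-score over 3 SD under the library average, no early fluorescence shift, positive overall ratio signal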
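Assay system: Stable TRPC4beta/mu-opioid receptor HEK293 cells | Reagent: DAMGO in two steps, submaximal then maximal | Compound dosing: Single concentration per test compound | Signal: Fluo4 Ca2+ flux fluorescence | Evaluation: Per-well B score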
TRPC6 inh: mouse TRPC6 channel inhibition; HEK293-TRPC6, membrane potential dye, ACh-evoked depolarization; hits give low values; AID 2553; actives 1.1% (n = 310,000); B-score at 10 µM;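 active = B-score under library mean minus 3 SD, initial fluorescence not abnormally high, positive integrated signal ratio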;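 also: B-score derived from integrated fluorescence ratio over the kinetic read; more negative B-score means stronger inhibition of depolarization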
Target sequence (Q61143 whole entry, looked up): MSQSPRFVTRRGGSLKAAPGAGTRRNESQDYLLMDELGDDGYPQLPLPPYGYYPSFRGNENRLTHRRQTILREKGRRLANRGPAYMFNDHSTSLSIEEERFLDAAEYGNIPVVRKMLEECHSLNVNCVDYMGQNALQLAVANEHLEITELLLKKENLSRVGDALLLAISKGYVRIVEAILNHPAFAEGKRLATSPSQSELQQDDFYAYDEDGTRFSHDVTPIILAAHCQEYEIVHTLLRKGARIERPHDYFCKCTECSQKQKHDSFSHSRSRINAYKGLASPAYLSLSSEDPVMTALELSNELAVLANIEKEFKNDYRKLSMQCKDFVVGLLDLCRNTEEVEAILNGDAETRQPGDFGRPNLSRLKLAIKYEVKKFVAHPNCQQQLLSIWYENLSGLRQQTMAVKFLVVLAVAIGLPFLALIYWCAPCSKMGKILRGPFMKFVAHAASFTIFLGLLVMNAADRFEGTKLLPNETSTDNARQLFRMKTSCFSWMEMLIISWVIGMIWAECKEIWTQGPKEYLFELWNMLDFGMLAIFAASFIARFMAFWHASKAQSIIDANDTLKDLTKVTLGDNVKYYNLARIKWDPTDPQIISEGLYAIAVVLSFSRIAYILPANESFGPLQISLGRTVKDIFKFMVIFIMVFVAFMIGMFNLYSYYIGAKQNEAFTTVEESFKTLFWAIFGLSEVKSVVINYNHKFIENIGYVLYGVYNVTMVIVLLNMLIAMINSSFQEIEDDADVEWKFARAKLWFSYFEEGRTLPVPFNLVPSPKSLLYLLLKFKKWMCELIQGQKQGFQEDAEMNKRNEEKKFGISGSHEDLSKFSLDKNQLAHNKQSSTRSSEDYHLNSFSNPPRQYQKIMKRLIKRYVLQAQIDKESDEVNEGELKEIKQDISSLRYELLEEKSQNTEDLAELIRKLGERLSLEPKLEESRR
Kir21 block: blocks the mouse Kir2.1 inward-rectifier potassium channel; P35561; HEK293-Kir2.1, FluxOR thallium flux fluorescence; hits give low values; B-score at 10 µM; actives 0.85% (n = 310,000);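 active = fluorescence ratio B-score at or below minus 3 SD of library scores, with starting-brightness B-score within 2 SD, cut at about -4.2 in these data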;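 also: channel flux triggered by added potassium and thallium sulfate stimulus; B-score of peak minus minimum fluorescence over baseline after thallium stimulus; more negative B-score means stronger Kir2.1 block with less thallium influx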
TRPC6 act: mouse TRPC6 channel activation. AID 2550. B-score at 10 µM. HEK293-TRPC6 membrane potential dye fluorescence; hits give high values. actives 0.13% (n = 310,000). Q61143;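 active = B-score of the integrated fluorescence ratio above library mean plus 3 SD, and starting fluorescence ratio within library mean plus 5 SD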;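 also: higher score means more depolarization so channel activation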
TRPC4 agonist: TRPC4 (mouse) channel activation. Q9QUQ5. HEK293 TRPC4beta/mu-opioid, Fluo4 calcium fluorescence; hits give high values. B-score at 10 µM. actives 0.49% (n = 310,000). AID 2237;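 active = B-score above 5 SD of library B-scores, and initial fluorescence ratio not above library mean plus 5 SD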;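 also: positive B-score marks a calcium rise read as TRPC4 activation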
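Material: HEK293 stable line with TRPC4beta plus mu-opioid receptor; technique: Fluo4 calcium-sensitive dye fluorescence, kinetic, 1 Hz baseline; timing: Fluo4 dye loading 45 min at room temperature, 110 s recording; controls: assay buffer as low control, maximal DAMGO as high control; read-out: integrated baseline-normalised fluorescence ratio, converted to per-well B score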
TRPC4 potent: allosteric potentiators of mouse TRPC4 channel | actives 0.42% (n = 310,000) | Q9QUQ5 | B-score at 10 µM | AID 2227 | HEK293 TRPC4beta/mu-opioid, DAMGO EC20, Fluo-4 Ca2+ flux; hits give high values;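 active = B-score of calcium response area above 5 SD of library B-scores, with initial fluorescence ratio within 5 SD of library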
TRPC4 spec 2: second selectivity test of TRPC6 inhibitors: effect on mouse TRPC4 | HEK293 TRPC4/MOR, membrane potential dye fluorescence; channel activated by saturating DAMGO dose | AID 2776 | actives 42% (n = 920) | shares compounds with TRPC6 inh | inhibition, % at 10 µM;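 active = compounds whose fluorescence signal differed from control wells by over 3 SD, either direction, in both duplicate plates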
TRPC4 spec: selectivity of TRPC6 inhibitors: effect on mouse TRPC4; shares compounds with TRPC6 inh; HEK293 TRPC4/mu-opioid, membrane potential fluorescence; activity change, negative = inhibition, % at 10 µM; actives 61% (n = 920);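 active = rise or fall in signal beyond 3 SD of buffer-only wells in both replicate plates, either sign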;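 also: integrated kinetic ratio of fluorescence range over baseline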
HEK293 MPD ctr 2-1: second counter-screen for TRPC6 inhibitors: parental HEK293 cells. shares compounds with TRPC6 inh. parental HEK293 membrane potential dye fluorescence; maximal acetylcholine challenge after compound addition. signal change vs control, % at 10 µM. actives 31% (n = 920). AID 2779;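 active = membrane potential signal moving either way by over 3 SD of the maximum-effect control, in both duplicate plates, meaning non-specific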
HEK293 MPD ctr-1: checks TRPC6 inhibitor effects in parental HEK293 cells. shares compounds with TRPC6 inh. parental HEK293 membrane potential dye fluorescence. membrane potential signal change, % at 10 µM. actives 60% (n = 920). AID 2780;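 active = membrane potential signal shifting up or down by more than 3 SD of buffer-only wells, on both duplicate plates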
HEK293 MPD ctr-2: parental HEK293 nonspecific activity of TRPC6 modulators. membrane potential dye fluorescence. shares compounds with TRPC6 inh. actives 51% (n = 2,400). membrane potential signal change, % at 10 µM;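 active = membrane potential signal moves up or down beyond 5 SD from buffer-only wells, on both duplicate plates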
HEK293 MPD ctr 2-2: second counter-screen for TRPC6 modulators: effect in parental HEK293 cells; shares compounds with TRPC6 inh; membrane potential dye fluorescence; after compound, maximal acetylcholine stimulation; inhibition, % at 10 µM; actives 14% (n = 2,400); AID 488926;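 active = membrane potential signal drops by more than 5 SD from the mean control signal, in both duplicate plates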
TRPC4 ctr mod: mouse TRPC4 off-target activity of TRPC6 modulators. AID 488927. actives 69% (n = 2,400). HEK293 TRPC4/mu-opioid, membrane potential fluorescence. shares compounds with TRPC6 inh. percent change from control (negative = decrease, positive = increase), % at 10 µM;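 active = membrane potential signal moved up or down beyond 5 SD of buffer control wells, in both duplicate plates, actives on both sides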
TRPC4/MOR inh 2: second selectivity test of TRPC6 modulators against mouse TRPC4. shares compounds with TRPC6 inh. HEK293 TRPC4/mu-opioid, membrane potential dye fluorescence; stimulated with maximal-effect DAMGO. inhibition, % at 10 µM. actives 55% (n = 2,400);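 active = drop in membrane potential signal beyond 5 SD of the control wells in both duplicate plates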;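 also: TRPC4 counter screen for TRPC6 hits run under conditions tuned for TRPC6 not TRPC4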
TRPC6 block conf: mouse TRPC6 inhibitor confirmation; shares compounds with TRPC6 inh; HEK293-TRPC6, membrane potential dye, ACh-evoked depolarization; inhibition, % at 10 µM; actives 43% (n = 3,300); AID 488960;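 active = fluorescence ratio falls more than 5 SD below the full-stimulation control mean, in both duplicate runs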;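 also: integrated fluorescence ratio of peak minus minimum over baseline after agonist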
TRPC6 act conf: mouse TRPC6 activator confirmation; activation, % at 10 µM; HEK293-TRPC6 membrane potential dye fluorescence, FDSS; actives 11% (n = 2,800); shares compounds with TRPC6 inh;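 active = ratio signal rise beyond 5 SD above unstimulated control wells' mean, seen in both duplicate runs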
Of the large screens only hits and unclear results are named; the others gave an inactive call (follow-up assays come after a bar, where shown). Shown are actives, neighbours in structure and some others; about 3% of the full set was active somewhere.

O=C(NC1CCCC1)C(c1ccccc1)N(Cc1cccnc1)C(=O)Cc1cccs1 (stereo not drawn)	TRPC6 inh -6.12 | HEK293 MPD ctr-2 194.0% | HEK293 MPD ctr 2-2 inactive | TRPC4 ctr mod 50.5% | TRPC4/MOR inh 2 inactive | TRPC6 block conf inactive
NC(=O)Cc1nc(-c2ccccc2)cs1	none
COc1cccc2sc(N(CCCN(C)C)C(=O)COc3ccc(Cl)cc3)nc12	none
CNS(=O)(=O)c1cccc(C(=O)OCc2cc(=O)oc3c(C)c(O)ccc23)c1	TRPC6 inh -6.3 | HEK293 MPD ctr-2 inactive | HEK293 MPD ctr 2-2 inactive | TRPC4 ctr mod inactive | TRPC4/MOR inh 2 54% | TRPC6 block conf inactive | TRPC6 act conf inactive
CCCNC(=S)N1CCN(C(c2ccccc2)c2ccccc2)CC1	none
Clc1ccc(OCCCCCN2CCCC2)c(Br)c1	TRPC6 inh -5.13 | HEK293 MPD ctr-2 121.0% | HEK293 MPD ctr 2-2 inactive | TRPC4 ctr mod 22.0% | TRPC4/MOR inh 2 33.5% | TRPC6 block conf inactive
OCCNC(=S)Nc1cccc(Cl)c1Cl	none
O=C(COc1c(Br)cc(Br)c2cccnc12)N1CCCCC1	none
COc1ccc(S(=O)(=O)N2CCC(N3CCCC3)CC2)cc1	none
CSc1ccc(C2Nc3cccc4cccc(c34)N2)cc1	TRPC6 inh -6.97 | TRPC4 spec 2 inactive | TRPC4 spec -10.8% | HEK293 MPD ctr 2-1 inactive | HEK293 MPD ctr-1 -138.5% | TRPC6 block conf inactive | TRPC6 act conf inactive
C#CC(C)(CC)NC(=O)c1cc2nc(C3CC3)cc(C(F)(F)F)n2n1 (stereo not drawn)	none
COc1cccc(C(=O)COC(=O)CCC(=O)NC2CCCCC2)c1	none
O=C(c1cccc(C(=O)N2CCN(c3ccccc3F)CC2)n1)N1CCN(c2ccccc2F)CC1	TRPC6 inh -10, TRPC6 act 12 | HEK293 MPD ctr-2 142% | HEK293 MPD ctr 2-2 inactive | TRPC4 ctr mod 29% | TRPC4/MOR inh 2 64% | TRPC6 block conf 88% | TRPC6 act conf 130%
CC1=CC2=NC(=O)/C(=C/c3coc4ccc(Cl)cc4c3=O)C(=N)N2O1	TRPC6 act 52 | HEK293 MPD ctr-2 active | HEK293 MPD ctr 2-2 active | TRPC4 ctr mod 287.0% | TRPC4/MOR inh 2 101.0% | TRPC6 act conf 457.0%
CC(C)(C)SCCNC(=O)COc1ccc(Cl)cc1	TRPC6 inh -5.31 | HEK293 MPD ctr-2 inactive | HEK293 MPD ctr 2-2 inactive | TRPC4 ctr mod inactive | TRPC4/MOR inh 2 inactive | TRPC6 block conf inactive
CCOC(=O)Cn1c(=N)n(CCOc2ccc3ccccc3c2)c2ccccc21	TRPC6 inh -5.3, Kir21 block -11 | HEK293 MPD ctr-2 inactive | HEK293 MPD ctr 2-2 inactive | TRPC4 ctr mod inactive | TRPC4/MOR inh 2 70% | TRPC6 block conf 40% | TRPC6 act conf inactive
Cc1[nH]c2ccccc2c1C(c1ccccn1)N1CCCC1 (stereo not drawn)	none
O=[N+]([O-])c1ccc2nc(SCc3cn4ccccc4n3)[nH]c2c1	none
COc1ccc(NC(=O)CSc2nc3ccccc3c(=O)n2CCCN2CCC(C)CC2)c(OC)c1	TRPC6 inh -9.24 | TRPC4 spec 2 22.5% | TRPC4 spec inactive | HEK293 MPD ctr 2-1 inactive | HEK293 MPD ctr-1 5.8% | TRPC6 block conf 56.7% | TRPC6 act conf inactive
COc1ccc(CCn2c(=N)c(C(=O)NC3CCCC3)cc3c(=O)n4ccccc4nc32)cc1	TRPC6 inh -6.5 | HEK293 MPD ctr-2 169% | HEK293 MPD ctr 2-2 114% | TRPC4 ctr mod 26% | TRPC4/MOR inh 2 86% | TRPC6 block conf 64% | TRPC6 act conf inactive
CS(=O)(=O)N(Cc1ccccc1Cl)c1ccc(C(=O)N2CCCC2)cc1	none
c1ccc(Nc2nc(N3CCCC3)nc(N3CCOCC3)n2)cc1	none
COc1ccc(C(=O)NC(=S)Nc2ccc(CN3CCCCC3)cc2)cc1Cl	none
Cc1c(Cl)c([N+](=O)[O-])nn1CCCC(=O)Nc1c(C)n(C)n(-c2ccccc2)c1=O	TRPC6 inh -6.5 | HEK293 MPD ctr-2 inactive | HEK293 MPD ctr 2-2 inactive | TRPC4 ctr mod inactive | TRPC4/MOR inh 2 inactive | TRPC6 block conf inactive | TRPC6 act conf inactive
CCOc1ccc(/C=N/Nc2cc(=O)n(C)c(=O)n2C)cc1	none
O=C(CNCCC1=CCCCC1)Nc1ccc(N2CCCCCC2)cc1	TRPC6 inh -7.2, Kir21 block -5.6 | TRPC4 spec 2 70% | TRPC4 spec -12% | HEK293 MPD ctr 2-1 inactive | HEK293 MPD ctr-1 -152% | TRPC6 block conf inactive | TRPC6 act conf inactive
CCn1c(/N=C/c2c[nH]c3ccccc23)nc2ccccc21	TRPC6 inh -8.1 | TRPC4 spec 2 75% | TRPC4 spec -9.7% | HEK293 MPD ctr 2-1 inactive | HEK293 MPD ctr-1 -165% | TRPC6 block conf 53% | TRPC6 act conf inactive
CN1CCCC(OC(=O)c2ccc(C#N)cc2)C1 (stereo not drawn)	none
CCOc1ccc(NC(=O)/C(C=Nc2ccccc2)=C(\C)O)cc1	none
